Source: ChEMBL document CHEMBL5058577, “EUbOPEN Chemogenomics Library 2 (Multiplex)” (2022)

Tested on: U2OS
Assay: Multiplex assay against U2OS
Format: toxicity, cell-based
Details: human
Method in brief: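 Live cells were stained at seeding with Hoechst33342, BioTracker Green Microtubule Cytoskeleton Dye, MitoTracker Red and Annexin V Alexa Fluor 680, then imaged on a CQ1 microscope at 37°C and 5% CO2 after compound addition. CellPathfinder machine-learning gating split cells into Hoechst high-intensity objects or normal cells. Normal cells were split into healthy, pyknosed or fragmented nuclei, and pyknosed cells into mitotic or apoptotic. Tubulin, mitochondrial-mass and membrane-permeability phenotypes are per cents of healthy-nucleus cells.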

[1] = 12 h, 1 µM, compound concentration 1 uM, replicate 1
[2] = 12 h, 1 µM, compound concentration 1 uM, replicate 2
[3] = 12 h, 10 µM, compound concentration 10 uM, replicate 1
[4] = 12 h, 10 µM, compound concentration 10 uM, replicate 2
[5] = 24 h, 1 µM, compound concentration 1 uM, replicate 1
[6] = 24 h, 1 µM, compound concentration 1 uM, replicate 2
[7] = 24 h, 10 µM, compound concentration 10 uM, replicate 1
[8] = 24 h, 10 µM, compound concentration 10 uM, replicate 2
[9] = 48 h, 1 µM, compound concentration 1 uM, replicate 1
[10] = 48 h, 1 µM, compound concentration 1 uM, replicate 2
[11] = 48 h, 10 µM, compound concentration 10 uM, replicate 1
[12] = 48 h, 10 µM, compound concentration 10 uM, replicate 2

CN(C)C(=O)Cn1cc(-c2ccc(-c3cncc4ccccc34)cc2)cn1 was tested, and the “Population Apoptotic (%)” value [1] was 68%, the “Population Fragmented Nuclei (%)” value [1] was 22% and the “Population Healthy Nuclei (%)” value [1] was 68%. The “Population Hoechst High Intensity Objects (%)” value [1] was 3%, the “Population Membrane Permeable-Phenotype (%)” value [1] was 8% and the “Population Mitochondria Different-Phenotype (%)” value [1] was 4%. The “Population Mitotic Cells (%)” value [1] was 31%, the “Population Normal (%)” value [1] was 96% and the “Population Pyknosed Nuclei (%)” value [1] was 9%. For the same molecule, the “Population Tubulin-Different-Phenotype (%)” value [1] was 5%, the “Total Cell Count” value [1] was 240 and the “Population Apoptotic (%)” value [2] was 69%. The “Population Fragmented Nuclei (%)” value [2] was 18%, the “Population Healthy Nuclei (%)” value [2] was 69% and the “Population Hoechst High Intensity Objects (%)” value [2] was 0%. For the same molecule, the “Population Membrane Permeable-Phenotype (%)” value [2] was 6%, the “Population Mitochondria Different-Phenotype (%)” value [2] was 2% and the “Population Mitotic Cells (%)” value [2] was 30%. The “Population Normal (%)” value [2] was 99%, the “Population Pyknosed Nuclei (%)” value [2] was 11% and the “Population Tubulin-Different-Phenotype (%)” value [2] was 3%. For the same molecule, the “Total Cell Count” value [2] was 110, the “Population Apoptotic (%)” value [3] was 66% and the “Population Fragmented Nuclei (%)” value [3] was 21%. The “Population Healthy Nuclei (%)” value [3] was 67%, the “Population Hoechst High Intensity Objects (%)” value [3] was 5% and the “Population Membrane Permeable-Phenotype (%)” value [3] was 20%. The “Population Mitochondria Different-Phenotype (%)” value [3] was 12%, the “Population Mitotic Cells (%)” value [3] was 33% and the “Population Normal (%)” value [3] was 94%. For the same molecule, the “Population Pyknosed Nuclei (%)” value [3] was 10%, the “Population Tubulin-Different-Phenotype (%)” value [3] was 14% and the “Total Cell Count” value [3] was 205. The “Population Apoptotic (%)” value [4] was 100%, the “Population Fragmented Nuclei (%)” value [4] was 18% and the “Population Healthy Nuclei (%)” value [4] was 75%. For the same molecule, the “Population Hoechst High Intensity Objects (%)” value [4] was 3%, the “Population Membrane Permeable-Phenotype (%)” value [4] was 22% and the “Population Mitochondria Different-Phenotype (%)” value [4] was 19%. The “Population Mitotic Cells (%)” value [4] was 0%, the “Population Normal (%)” value [4] was 96% and the “Population Pyknosed Nuclei (%)” value [4] was 5%. For the same molecule, the “Population Tubulin-Different-Phenotype (%)” value [4] was 23%, the “Total Cell Count” value [4] was 98 and the “Population Apoptotic (%)” value [5] was 100%. The “Population Fragmented Nuclei (%)” value [5] was 21%, the “Population Healthy Nuclei (%)” value [5] was 69% and the “Population Hoechst High Intensity Objects (%)” value [5] was 3%. The “Population Membrane Permeable-Phenotype (%)” value [5] was 5%, the “Population Mitochondria Different-Phenotype (%)” value [5] was 2% and the “Population Mitotic Cells (%)” value [5] was 0%. The “Population Normal (%)” value [5] was 96%, the “Population Pyknosed Nuclei (%)” value [5] was 8% and the “Population Tubulin-Different-Phenotype (%)” value [5] was 4%. For the same molecule, the “Total Cell Count” value [5] was 278, the “Population Apoptotic (%)” value [6] was 90% and the “Population Fragmented Nuclei (%)” value [6] was 15%. For the same molecule, the “Population Healthy Nuclei (%)” value [6] was 76%, the “Population Hoechst High Intensity Objects (%)” value [6] was 1% and the “Population Membrane Permeable-Phenotype (%)” value [6] was 8%. The “Population Mitochondria Different-Phenotype (%)” value [6] was 6%, the “Population Mitotic Cells (%)” value [6] was 9% and the “Population Normal (%)” value [6] was 98%. The “Total Cell Count” value [6] was 127, the “Population Apoptotic (%)” value [7] was 54% and the “Population Fragmented Nuclei (%)” value [7] was 25%. The “Population Healthy Nuclei (%)” value [7] was 64%, the “Population Hoechst High Intensity Objects (%)” value [7] was 3% and the “Population Membrane Permeable-Phenotype (%)” value [7] was 19%. The “Population Mitochondria Different-Phenotype (%)” value [7] was 9%, the “Population Mitotic Cells (%)” value [7] was 45% and the “Population Normal (%)” value [7] was 96%. For the same molecule, the “Population Pyknosed Nuclei (%)” value [7] was 9%, the “Population Tubulin-Different-Phenotype (%)” value [7] was 10% and the “Total Cell Count” value [7] was 244. For the same molecule, the “Population Apoptotic (%)” value [8] was 80%, the “Population Fragmented Nuclei (%)” value [8] was 11% and the “Population Healthy Nuclei (%)” value [8] was 84%. For the same molecule, the “Population Hoechst High Intensity Objects (%)” value [8] was 2%, the “Population Membrane Permeable-Phenotype (%)” value [8] was 16% and the “Population Mitochondria Different-Phenotype (%)” value [8] was 15%. For the same molecule, the “Population Mitotic Cells (%)” value [8] was 20%, the “Population Normal (%)” value [8] was 97% and the “Population Pyknosed Nuclei (%)” value [8] was 4%. For the same molecule, the “Population Tubulin-Different-Phenotype (%)” value [8] was 14%, the “Total Cell Count” value [8] was 110 and the “Population Apoptotic (%)” value [9] was 87%. For the same molecule, the “Population Fragmented Nuclei (%)” value [9] was 18%, the “Population Healthy Nuclei (%)” value [9] was 69% and the “Population Hoechst High Intensity Objects (%)” value [9] was 2%. For the same molecule, the “Population Membrane Permeable-Phenotype (%)” value [9] was 6%, the “Population Mitochondria Different-Phenotype (%)” value [9] was 3% and the “Population Mitotic Cells (%)” value [9] was 12%. For the same molecule, the “Population Normal (%)” value [9] was 97%, the “Population Pyknosed Nuclei (%)” value [9] was 12% and the “Population Tubulin-Different-Phenotype (%)” value [9] was 4%. For the same molecule, the “Total Cell Count” value [9] was 333, the “Population Apoptotic (%)” value [10] was 88% and the “Population Fragmented Nuclei (%)” value [10] was 20%. For the same molecule, the “Population Healthy Nuclei (%)” value [10] was 67%, the “Population Hoechst High Intensity Objects (%)” value [10] was 3% and the “Population Membrane Permeable-Phenotype (%)” value [10] was 12%. For the same molecule, the “Population Mitochondria Different-Phenotype (%)” value [10] was 9%, the “Population Mitotic Cells (%)” value [10] was 11% and the “Population Normal (%)” value [10] was 96%. The “Population Pyknosed Nuclei (%)” value [10] was 11%, the “Population Tubulin-Different-Phenotype (%)” value [10] was 9% and the “Total Cell Count” value [10] was 163. For the same molecule, the “Population Apoptotic (%)” value [11] was 74%, the “Population Fragmented Nuclei (%)” value [11] was 22% and the “Population Healthy Nuclei (%)” value [11] was 62%. For the same molecule, the “Population Hoechst High Intensity Objects (%)” value [11] was 2%, the “Population Membrane Permeable-Phenotype (%)” value [11] was 15% and the “Population Mitochondria Different-Phenotype (%)” value [11] was 8%. The “Population Mitotic Cells (%)” value [11] was 25%, the “Population Normal (%)” value [11] was 97% and the “Population Pyknosed Nuclei (%)” value [11] was 14%. For the same molecule, the “Population Tubulin-Different-Phenotype (%)” value [11] was 8%, the “Total Cell Count” value [11] was 302 and the “Population Apoptotic (%)” value [12] was 92%. The “Population Fragmented Nuclei (%)” value [12] was 21%, the “Population Healthy Nuclei (%)” value [12] was 68% and the “Population Membrane Permeable-Phenotype (%)” value [12] was 20%. For the same molecule, the “Population Mitochondria Different-Phenotype (%)” value [12] was 14%, the “Population Mitotic Cells (%)” value [12] was 7% and the “Population Pyknosed Nuclei (%)” value [12] was 9%. For the same molecule, the “Population Tubulin-Different-Phenotype (%)” value [12] was 16% and the “Total Cell Count” value [12] was 149.
